High-throughput results as filed in PubChem.
An excerpt weighted towards active compounds, which were near 0.89% of everything screened.
PG9 Ab binder: binders of HIV-1 gp120 antibody PG9, primary screen, biochemical, TR-FRET; HIV-1 gp120 / PG9 antibody interaction; TR-FRET gp120-PG9 antibody binding; inhibition, % at 6.7 µM; 0.43% of 360,000 active; AID 624416, 2012; in the data active = inhibition above about 8.5%
iPSC survival up: enhancers of single-cell hiPSC survival, primary screen, ATPlite luminescence; 100% = ROCK inhibitor wells, 0% = DMSO; survival enhancement, % at 20 µM; 0.044% of 360,000 active; in the data active = survival enhancement above about 18%;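 also: cells exposed to compounds for 16 hours before the ATP read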
Arrestin-AP2 inh: inhibitors of beta-arrestin/AP2 binding, primary screen, biochemical, GPCR trafficking, flow cytometry; 0.31% of 340,000 active; inhibition, % at 10 µM; FITC-arrestin peptide / GST-AP2 beads; AP2 beta2 appendage carries R879A mutation; beta-arrestin 1 C-terminal peptide binding to AP2 beta2-adaptin appendage (human);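 active = inhibition above a set limit, near 3 SD of compounds lacking own fluorescence, cut at about 54% in these data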
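Assay system: GST-AP2 R879A bound to glutathione beads, E. coli-expressed; Medium: PBS with 0.05% Tween 20 and 0.1% BSA; Also added: fluorescein-tagged arrestin peptide at 50 nM final; Timing: 12 min plus 1 h, RT; Measured by: flow cytometry, FL1 (488/535 nm); Evaluation: percent drop in bead-associated FITC signal.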
ABCB6 inh MLPCN: ABCB6 transporter inhibitors, primary screen, K562-ABCB6 cells, flow cytometry, MLPCN library. K562-ABCB6 porphyrin accumulation, 1 h; hits give low values. fluorescence ratio to DMSO, % at 10 µM. 0.19% of 360,000 active;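 active = fluorescence ratio to DMSO below 75%, the collection mean minus 3 SD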;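 also: signal is porphyrin accumulated inside mitochondria; lower ratio means ABCB6 inhibition with less porphyrin fluorescence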
Target sequence (Q9NP58 whole entry, looked up): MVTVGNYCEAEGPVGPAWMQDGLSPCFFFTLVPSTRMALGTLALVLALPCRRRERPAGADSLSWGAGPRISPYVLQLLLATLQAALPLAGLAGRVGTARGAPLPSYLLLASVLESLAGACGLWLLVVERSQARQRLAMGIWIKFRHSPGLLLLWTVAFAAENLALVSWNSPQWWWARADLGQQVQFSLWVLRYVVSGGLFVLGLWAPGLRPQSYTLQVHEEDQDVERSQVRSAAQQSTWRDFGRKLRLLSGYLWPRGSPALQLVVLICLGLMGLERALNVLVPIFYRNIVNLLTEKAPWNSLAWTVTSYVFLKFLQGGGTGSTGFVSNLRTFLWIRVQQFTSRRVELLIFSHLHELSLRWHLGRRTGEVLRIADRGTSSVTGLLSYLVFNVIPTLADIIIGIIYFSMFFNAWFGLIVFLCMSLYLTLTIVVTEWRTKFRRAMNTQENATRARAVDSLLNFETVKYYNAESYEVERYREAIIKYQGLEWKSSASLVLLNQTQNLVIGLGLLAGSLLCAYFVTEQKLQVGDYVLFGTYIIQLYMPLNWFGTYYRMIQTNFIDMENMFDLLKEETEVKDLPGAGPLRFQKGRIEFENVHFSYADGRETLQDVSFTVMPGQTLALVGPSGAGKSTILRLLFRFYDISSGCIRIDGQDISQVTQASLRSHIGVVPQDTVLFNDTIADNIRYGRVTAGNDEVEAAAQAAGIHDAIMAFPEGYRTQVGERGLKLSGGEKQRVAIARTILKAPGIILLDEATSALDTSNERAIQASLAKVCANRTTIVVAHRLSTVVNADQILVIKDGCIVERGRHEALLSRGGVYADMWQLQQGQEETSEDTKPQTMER
PG9 binder conf: binders of anti-gp120 antibody PG9, confirmation, biochemical, TR-FRET | TR-FRET PG9 antibody binding | 90% of 1,500 active | inhibition, % at 6.7 µM | AID 651571, 2012 | shares compounds with PG9 Ab binder; in the data active = inhibition above about 9%
PGV04 Ab binding: binders of control antibody PGV04, counter-screen for PG9 antibody binder project, biochemical, TR-FRET, distinct HIV envelope site | TR-FRET PGV04 antibody-gp120 binding | shares compounds with PG9 Ab binder | 95% of 1,500 active | inhibition, % at 6.7 µM; in the data active = inhibition above about 9.5%
PG9 bind DR: small-molecule binders of antibody PG9, dose response, biochemical, TR-FRET, HIV-1 gp120 antibody. shares compounds with PG9 Ab binder. TR-FRET PG9 antibody-gp120 binding inhibition. IC50, µM. 95 tested, under 10 active. AID 651848, 2012; in the data active = IC50 below about 10 µM
PGV04 DR counter: binders of control antibody PGV04, dose response, counter-screen for PG9 antibody binder project, biochemical, TR-FRET, distinct HIV envelope site; shares compounds with PG9 Ab binder; TR-FRET binding to control antibody PGV04; IC50, µM; 20% of 95 active; AID 651937, 2012
PG126 binding DR: binders of control antibody PG126, dose response, counter-screen for PG9 antibody binder project, biochemical, TR-FRET, distinct HIV envelope site; IC50, µM; shares compounds with PG9 Ab binder; 20% of 95 active; TR-FRET binding to antibody PG126, counterscreen
Large screens that a line does not name were inactive (follow-up assays come after a bar, where shown); ! = not confirmed by another sample. Rule as the data show it, unless noted: active = IC50 below about 9 µM; inactive = the rest.

Fc1cccc(-c2n[nH]c(=S)n2-c2ccccc2)c1	PG9 Ab binder 15 | PG9 binder conf inactive | PGV04 Ab binding 9.5
COc1cccc(Nc2ncccc2C(=O)NCc2ccccc2)c1	none
COc1ccc(S(=O)(=O)NNC(=O)c2cc3c4ccccc4n(C)c3s2)cc1	PG9 Ab binder 17.8 | PG9 binder conf 18.9 | PGV04 Ab binding 30.6
O=C(c1cc2cc(Br)ccc2[nH]1)N1CCc2ccccc21	PG9 Ab binder 15.1 | PG9 binder conf 22.2 | PGV04 Ab binding 46.3
Clc1ccccc1C=NNc1ccccn1	none
CC(C)CCOc1ncnc2c1sc1nc3c(cc12)CSC(C)(C)C3	PG9 Ab binder 26.0 | PG9 binder conf inactive | PGV04 Ab binding 28.6
COc1ccc(C2Nc3ccccc3C(=O)N2NS(=O)(=O)c2ccccc2)cc1OC (stereo not given)	none
O=C(c1ccc2c(=O)n(Cc3ccc(Cl)cc3)c(=S)[nH]c2c1)N1CCCC1	none
N#Cc1ccc(-c2nc3ccc(Br)cn3c2Cc2ccccc2)cc1	PG9 Ab binder 10 (no result: Arrestin-AP2 inh) | PG9 binder conf 14 | PGV04 Ab binding 23
Cc1ccc(-n2c(=O)c3sccc3n(CC(=O)NCc3ccco3)c2=O)cc1F	PG9 Ab binder 9.4 | PG9 binder conf 12.2 | PGV04 Ab binding 19.3
CCC(=O)c1cn(CC(=O)Nc2cccc(C)c2)c2ccccc12	PG9 Ab binder 24.8 | PG9 binder conf 15.5 | PGV04 Ab binding 22.9
Cc1cc(Br)c2nc(-c3ccc(F)cc3)c(Cc3cccc(Cl)c3)n2c1	none (no result: iPSC survival up, Arrestin-AP2 inh, ABCB6 inh MLPCN)
O=C(NC1=NCCS1)c1sc2cc(F)ccc2c1Cl	none
O=C(/C=C(\Nc1cc(Cl)c(Cl)c(Cl)c1)c1ccccc1)c1ccccc1	none (no result: iPSC survival up, Arrestin-AP2 inh, ABCB6 inh MLPCN)
CCCOc1cccc(C2C(C(=O)c3cc4ccccc4o3)=C(O)C(=O)N2c2cc(C)on2)c1 (stereo not given)	PG9 Ab binder 18 | PG9 binder conf 24 | PGV04 Ab binding 38
CCc1ccc2oc(C(=O)Nc3ccc(S(N)(=O)=O)cc3)c(C)c2c1	PG9 Ab binder 10 | PG9 binder conf 15 | PGV04 Ab binding 21
O=C(N[C@H](Cc1ccccc1)C(=O)N1CCCN(Cc2ccccc2F)CC1)[C@H]1O[C@@H](n2ccc(=O)[nH]c2=O)[C@H](O)[C@@H]1O	none (no result: iPSC survival up, Arrestin-AP2 inh, ABCB6 inh MLPCN)
O=c1c2ccc(Cl)cc2[nH]c(=S)n1Cc1cccnc1	PG9 Ab binder 14.1 | PG9 binder conf 11.9 | PGV04 Ab binding 13.9
CNC(=S)Nc1cc2oc3ccccc3c2cc1OC	none
Cc1cc(NC2C3CC4CC(C3)CC2C4)n2nnnc2n1 (stereo not given)	PG9 Ab binder 24.0 | PG9 binder conf 28.7 | PGV04 Ab binding 38.6
C=CCN1C[C@H](COC(=O)c2cccc(C)c2)Oc2cccc(F)c2S1(=O)=O	none (no result: iPSC survival up, Arrestin-AP2 inh, ABCB6 inh MLPCN)
COc1cc2c(cc1NC(=O)CSc1nccn1C)oc1ccccc12	none
N#CC(C#N)=C1NC(N)=C(C#N)C(c2ccccc2)=C1C#N	PG9 Ab binder 21.8 | PG9 binder conf 21.3 | PGV04 Ab binding 25.8
COC(=O)N1C[C@H](OC)[C@H]2C[C@@H]1c1ccccc1O2	none (no result: iPSC survival up, Arrestin-AP2 inh, ABCB6 inh MLPCN)
Cc1cc(NC(=O)CSc2nc(C(C)(C)C)nc3ccccc23)no1	PG9 Ab binder 36 | PG9 binder conf 44 | PGV04 Ab binding 55
CON(c1nc(Cl)nc(N(C)C)n1)S(=O)(=O)c1ccc(C)cc1	PG9 Ab binder 10 | PG9 binder conf inactive | PGV04 Ab binding inactive
CCOC1=C2[C@H](c3ccccc3)N(S(=O)(=O)c3ccc(C)cc3)[C@H](C(C)C)[C@H]2C(C#N)(C#N)C(C#N)(C#N)C1	none (no result: iPSC survival up, Arrestin-AP2 inh, ABCB6 inh MLPCN)
COc1ccc(-n2c(=S)[nH]c3c(oc4ccccc43)c2=O)cc1	PG9 Ab binder 26 | PG9 binder conf 13 | PGV04 Ab binding 12 | PG9 bind DR inactive | PGV04 DR counter inactive | PG126 binding DR inactive
Cc1ccc(/C=C/c2onc(C)c2S(=O)(=O)N2CCC(C(=O)N3CCCCC3)CC2)cc1	none
CCc1ccc(Nc2n[n+](-c3ccccc3)c(-c3ccc(N(CC)CC)cc3)s2)cc1	PG9 Ab binder 9.7 | PG9 binder conf 18.2 | PGV04 Ab binding 10.6 | PG9 bind DR inactive | PGV04 DR counter inactive | PG126 binding DR inactive
CC(C)(C)c1nc(SCC(=O)NC2CCCC2)c2ccccc2n1	PG9 Ab binder 9.9 | PG9 binder conf 13 | PGV04 Ab binding 17
COCCn1c(SCC(=O)Nc2ccc(N3CCOCC3)cc2)nc2ccccc21	none
CN(C)c1ccc(N(C)C)c(C(O)(c2ccccc2)c2ccccc2)c1	none (no result: iPSC survival up, Arrestin-AP2 inh, ABCB6 inh MLPCN)
COC(=O)C1=C(C)N(Cc2cccc(C(F)(F)F)c2)C(=NCC2CC2)NC1c1cccc(C(F)(F)F)c1 (stereo not given)	none (no result: iPSC survival up, Arrestin-AP2 inh, ABCB6 inh MLPCN)
Cc1ccc(CN2CCSc3ccc(C(=O)NCCCN4CCN(C)CC4)cc32)cc1	PG9 Ab binder 25 | PG9 binder conf 29 | PGV04 Ab binding 34
O=C(CCn1nnc2ccccc21)Nc1nnc(-c2ccccc2F)s1	PG9 Ab binder 13 | PG9 binder conf 23 | PGV04 Ab binding 38
COCc1[nH]nc2c1C(c1cccc(C(F)(F)F)c1)N(c1ccc(OC)cc1)C2=O (stereo not given)	none (no result: iPSC survival up, Arrestin-AP2 inh, ABCB6 inh MLPCN)
Cc1cc(SCC(=O)Nc2ncc(Cl)cc2Cl)nc2ccccc12	PG9 Ab binder 12.3 | PG9 binder conf 15.1 | PGV04 Ab binding 20.5
CSc1nc(SC(C)C(=O)O)c2c3c(sc2n1)COC(C)(C)C3 (stereo not given)	PG9 Ab binder 9.0 | PG9 binder conf 21 | PGV04 Ab binding 30
COc1cc(NC(C)=O)ccc1-c1cc2ccccc2oc1=O	none
CC(=O)c1sccc1NC(=O)c1ccccc1C(=O)O	PG9 Ab binder 36.2 | PG9 binder conf 38.7 | PGV04 Ab binding 47.3
COC(=O)c1cc2c(c3c4cc(F)ccc4n(S(=O)(=O)c4cccc(C)c4)c13)C(=O)N(Cc1ccccc1OC)C2	none (no result: iPSC survival up, Arrestin-AP2 inh, ABCB6 inh MLPCN)
C/C=C/c1ccc(OCC(=O)OCC2=C(C(=O)OCC)C(C)NC(=O)N2)c(OC)c1 (stereo not given)	none
